For series [1], the system named is Leishmania infantum. The series is described as follows: Antileishmanial activity against Leishmania infantum MHOM/MA(BE)/67 infected in mouse primary peritoneal macrophages treated 2 hrs post-infection and incubated for 5 days by Giemsa staining based microscopic analysis. It is filed as functional, organism-based. Conditions: MHOM/MA(BE)/67, Peritoneal macrophage. The gist of the method:
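Peritoneal macrophages from mice, harvested 2 days after 2% potato starch stimulation, infected after 48 h with L. infantum in supplemented RPMI-1640 with 5% FCS. Compounds were added 2 h post-infection as a 10-point 4-fold dilution series, final DMSO <1%, and incubated 5 days at 37 °C, 5% CO₂. Amastigotes per macrophage were counted after 10% Giemsa staining, and IC₅₀ was taken from % reduction versus untreated-infected controls.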

The subject of series [2] is Macrophage. The series is described as follows: Cytotoxicity against mouse primary macrophage cells assessed as reduction in cell viability. It is filed as cell-based. A digest of the protocol: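 Macrophage toxicity was scored microscopically within the L. infantum assays, using cell detachment, lysis and granulation. At least 500 cells over adjacent fields were scored semi-quantitatively, and CC₅₀ was taken from % reduction in normal cells versus untreated controls.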

For series [3], the system named is Trypanosoma brucei brucei. The series is described as follows: Antitrypanosomal activity against Trypanosoma brucei brucei assessed as parasite growth inhibition. The series is classed as functional, organism-based.
Series [4] is described as follows: Selectivity index, ratio of EC50 for human MRC5 cells to EC50 for antitrypanosomal activity against Trypanosoma brucei rhodesiense. Particulars: read-out: Ratio EC50. It is filed as toxicity. The gist of the method: (§1)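 Selectivity index is the MRC-5 EC₅₀ divided by the parasite EC₅₀.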
Series [5] is described as follows: Selectivity index, ratio of EC50 for human MRC5 cells to EC50 for antitrypanosomal activity against Trypanosoma brucei brucei. Conditions: read-out: Ratio EC50. The series is classed as toxicity. A digest of the protocol:
as §1

Series [6] relates to Trypanosoma brucei rhodesiense. The series is described as follows: Antitrypanosomal activity against Trypanosoma brucei rhodesiense assessed as parasite growth inhibition. The series is classed as functional, organism-based.
Series [7] concerns Trypanosoma cruzi. As to the kind of experiment: Antitrypanosomal activity against Trypanosoma cruzi Tulahuen CL2 infected in human MRC5 cells assessed as inhibition of parasite growth incubated for 7 days by chlorophenol red-fl-D-galactopyranoside based spectrophotometric analysis. The series is classed as functional, organism-based. Conditions: Tulahuen CL2, MRC5, 168 h. A digest of the protocol:
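T. cruzi Tulahuen CL2 β-galactosidase strain was maintained on MRC-5_SV2 cells. Wells held 4×10³ cells plus 4×10⁴ parasites with a 10-point 4-fold compound series, final DMSO <1%. After 7 days at 37 °C, 5% CO₂, substrate was added and absorbance read at 540 nm after 4 h at 37 °C. IC₅₀ was taken from % reduction versus infected and uninfected controls.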

Series [8] has as its system MRC5. The series is described as follows: Cytotoxicity against human MRC5 cells assessed as reduction in cell viability after 3 days by resazurin dye based fluorimetric analysis. Particulars: MRC5, 72 h. The gist of the method:
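MRC-5_SV2 cells, 1.5×10⁵ cells/mL in MEM with Earl's salts, L-glutamine, NaHCO₃ and 5% inactivated FCS, were exposed 3 days at 37 °C, 5% CO₂ to a 10-point 4-fold dilution series, final DMSO <1%. Resazurin was added for 4 h, fluorescence read at ex 550/em 590 nm, and IC₅₀ derived versus untreated and medium controls.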

A short description of series [9]: Selectivity index, ratio of EC50 for cytotoxicity against human MRC5 cells to EC50 for antitrypanosomal activity against Trypanosoma cruzi Tulahuen CL2 infected in human MRC5 cells. The series is classed as toxicity, cell-based. Particulars: read-out: Ratio EC50. A digest of the protocol: as §1
Series [10] is described as follows: Selectivity index, ratio of EC50 for cytotoxicity against mouse primary macrophage to EC50 for antileishmanial activity against Leishmania infantum MHOM/MA(BE)/67 infected in mouse primary peritoneal macrophages. The series is classed as toxicity. Conditions: read-out: Ratio EC50.

pEC50: −log10 of the molar value. A value given as a limit tells only on which side of the number the result lay.

Broadly, the pEC50 is −log10 of the EC50, conventionally taken in molar units. For `COc1ncnc2c1c(Br)cn2[C@@H]1O[C@H](CO)[C@@H](F)[C@H]1O`, the pEC50 is less than 4.19 in [1]; less than 4.19 in series [2]; 5.06 in [3]; 4.29 in [6]; less than 4.19 in series [7]; less than 4.19 in series [8]. In addition, the selectivity ratio stood at 1 in [4] and 7 in series [5].
As to `Nc1ncnc2c1c(-c1ccc(Cl)c(F)c1)cn2[C@@H]1O[C@H](CO)[C@H](F)[C@H]1O`, the pEC50 in series [1] is 5.23; in series [2], 5.10; in series [3] it was 5.37; in series [6], 5.84; in series [7], 6.38; in series [8] it was 4.73. The selectivity ratio turned out to be 13 in [4], 4 in series [5], 44 in series [9] and 1 in series [10].
As to `O=c1[nH]cnc2c1ncn2[C@@H]1O[C@H](CO)[C@@H](F)[C@H]1O`, the pEC50 in series [1] is less than 4.19; in series [2] it was less than 4.19; in series [3] it was less than 4.19; in series [6], less than 4.19; in [7], 5.37; in series [8], less than 4.19. The selectivity ratio in series [9] is greater than 15.
Regarding `C#Cc1cn([C@@H]2O[C@H](CO)[C@@H](F)[C@H]2O)c2ncnc(N)c12`, the pEC50 in series [1] was 6.89; in series [2], 6.89; in [3], 7.40; in [6], 7.70; in series [7] it was 7.40; in series [8] it was 6.80. Besides, the selectivity ratio in [4] worked out at 7; in series [5], 4; in series [9], 4; in series [10] it was 1.
Turning to `Nc1ncnc2c1ccn2[C@@H]1O[C@H](CO)[C@H](F)[C@H]1O`, the pEC50 in series [1] is less than 4.19; in series [2], less than 4.19; in series [3] it was 7.40; in series [6], 8.20; in [7], less than 4.19; in [8], less than 4.19. For the same compound, the values for the selectivity ratio in series [4] and in [5] were greater than 10100 and greater than 1590, respectively.
`Nc1ncnc2c1c(Br)cn2[C@@H]1O[C@H](CO)[C@H](F)[C@H]1O`: the pEC50 in series [1] was 5.09; in [2] it was 4.70; in [3], 7.49; in [6], 8.31; in [7] it was 5.13; in [8] it was 6.12. Further, the selectivity ratio was 152 in series [4], 23 in series [5], less than 1 in series [9] and 2 in series [10].
`COc1ccc(-c2cn([C@@H]3O[C@H](CO)[C@@H](F)[C@H]3O)c3ncnc(N)c23)cc1`: the pEC50 in series [1] was 4.49; in [2], 4.49; in [3] it was 4.36; in series [6], 4.59; in series [7], 5.06; in series [8], 4.85. Also, the selectivity ratio was less than 1 in series [4], less than 1 in series [5], 2 in series [9] and 1 in [10].
Consider `N#Cc1cn([C@@H]2O[C@H](CO)[C@@H](F)[C@H]2O)c2ncnc(N)c12`, for which the pEC50 in series [1] was 5.69; in [2] it was 5.70; in series [3], 4.98; in series [6], 6.42; in series [7], 5.02; in series [8] it was 5.88. The selectivity ratio in series [4] is 3; in [9], less than 1; in series [10], less than 1.
Take `NC(=O)c1cn([C@@H]2O[C@H](CO)[C@@H](F)[C@H]2O)c2ncnc(N)c12`: the pEC50 was 4.49 in [1]; 4.49 in series [2]; 5.63 in series [3]; 6.92 in series [6]; 5.15 in series [7]; 5.62 in [8]. In addition, the selectivity ratio in series [4] was 20; in series [5], 1; in series [9], less than 1; in series [10] it was 1.
For `OC[C@H]1O[C@@H](n2cc(Br)c3c(O)ncnc32)[C@H](O)[C@H]1F`, the pEC50 in series [1] is less than 4.19; in series [2], less than 4.19; in series [3], 4.80; in [6], 5.80; in series [7] it was less than 4.19; in [8], less than 4.19. Besides, the results for the selectivity ratio in [4] and in series [5] were greater than 41 and greater than 4, respectively.
Consider `Nc1ncnc2c1c(F)cn2[C@@H]1O[C@H](CO)[C@@H](F)[C@H]1O`, for which the pEC50 was 5.76 in [1]; 5.70 in [2]; 6.33 in series [3]; 6.80 in series [6]; 6.60 in series [7]; 5.26 in series [8]. The values for the selectivity ratio in [4], in series [5] and in series [9] were 27, 9 and 22, respectively.
Turning to `Nc1ncnc2c1c(C(F)(F)F)cn2[C@@H]1O[C@H](CO)[C@@H](F)[C@H]1O`, the pEC50 was 4.56 in series [1]; 4.49 in series [2]; 5.69 in series [3]; 5.69 in [6]; 5.50 in series [7]; 5.15 in series [8]. Moreover, the selectivity ratio in series [4] turned out to be 3; in series [5], 3; in [10] it was 1.
In the case of `Nc1ncnc2c1c(Br)cn2[C@@H]1O[C@H](CO)[C@@H](F)[C@H]1O`, the pEC50 in series [1] is 6.43; in series [2], 5.99; in series [3] it was 7.51; in [6], 7.55; in series [7], 7.39; in series [8] it was 4.49. Moreover, the selectivity ratio in series [4] worked out at 1150; in series [9] it was 779; in series [10] it was 3.
Regarding `CCc1cn([C@@H]2O[C@H](CO)[C@@H](F)[C@H]2O)c2ncnc(N)c12`, the pEC50 in series [1] is less than 4.19; in series [2] it was less than 4.19; in [3] it was 4.69; in series [6] it was 4.67; in series [7] it was less than 4.19; in [8], 4.39. The selectivity ratio in series [4] was 2; in [5] it was 2; in series [9], less than 1.
Take `Nc1nc2c(ncn2[C@@H]2O[C@H](CO)[C@@H](F)[C@H]2O)c(=O)[nH]1`: the pEC50 in [1] is 4.33; in [2], less than 4.19; in [3] it was 4.38; in series [6] it was less than 4.19; in series [7] it was 4.46; in series [8] it was 4.38. Moreover, the selectivity ratio is 1 in series [9] and greater than 1 in [10].
Turning to `COc1ncnc2c1ncn2[C@@H]1O[C@H](CO)[C@@H](F)[C@H]1O`, the pEC50 in [1] was less than 4.19; in series [2], less than 4.19; in series [3], 4.47; in [6] it was 4.45; in series [7], 4.52; in series [8], less than 4.19. Besides, the results for the selectivity ratio in series [4], in [5] and in [9] were 2, 2 and greater than 2, respectively.
